{"source": "ChEMBL document CHEMBL3808372", "about": "“Identification of quinones as novel PIM1 kinase inhibitors” (Bioorg Med Chem Lett, 2016)", "key": {"[1]": {"target": "Cyclin-dependent kinase 16 (Homo sapiens) (UniProt Q00536)", "test": "Inhibition of human PCTK1 (160 to 474 amino acid residues) assessed as enzyme activity at 10 uM by KINOMEScan assay", "set-up": "scale not given: the % may be the effect or the level left", "summary_of_the_method": "(§1)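 Commercial KINOMEscan binding panel of 100 kinases, test compound at 10 μM. Results are primary-screen binding interactions expressed as % Ctrl = (test compound signal − positive control signal)/(negative control signal − positive control signal) × 100. Lower % Ctrl means stronger binding.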"}, "[2]": {"test": "Cytotoxicity against human DU145 cells assessed as cell growth inhibition after 72 hrs by Alamar blue assay", "assay_type": "functional, cell-based", "conditions": "DU-145, 72 h"}, "[3]": {"target": "Cyclin-dependent kinase 7 (Homo sapiens) (UniProt P50613)", "test": "Inhibition of full length human CDK7 assessed as enzyme activity at 10 uM by KINOMEScan assay", "set-up": "scale not given: the % may be the effect or the level left", "summary_of_the_method": "(§2)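 Competition binding screen on a 100-kinase KINOMEscan panel, compound tested at a single 10 μM concentration. Primary binding read-out expressed as % Ctrl = (test compound signal − positive control signal)/(negative control signal − positive control signal) × 100, with lower values meaning stronger binding.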"}, "[4]": {"target": "Serine/threonine-protein kinase PAK 2 (Homo sapiens) (UniProt Q13177)", "test": "Inhibition of human PAK2 (151 to 525 amino acid residues) expressed in bacterial system assessed as enzyme activity at 10 uM by KINOMEScan assay", "set-up": "scale not given: the % may be the effect or the level left", "summary_of_the_method": "as §2"}, "[5]": {"target": "Proto-oncogene tyrosine-protein kinase Src (Homo sapiens) (UniProt P12931)", "sequence (P12931 2-536 limits assumed)": "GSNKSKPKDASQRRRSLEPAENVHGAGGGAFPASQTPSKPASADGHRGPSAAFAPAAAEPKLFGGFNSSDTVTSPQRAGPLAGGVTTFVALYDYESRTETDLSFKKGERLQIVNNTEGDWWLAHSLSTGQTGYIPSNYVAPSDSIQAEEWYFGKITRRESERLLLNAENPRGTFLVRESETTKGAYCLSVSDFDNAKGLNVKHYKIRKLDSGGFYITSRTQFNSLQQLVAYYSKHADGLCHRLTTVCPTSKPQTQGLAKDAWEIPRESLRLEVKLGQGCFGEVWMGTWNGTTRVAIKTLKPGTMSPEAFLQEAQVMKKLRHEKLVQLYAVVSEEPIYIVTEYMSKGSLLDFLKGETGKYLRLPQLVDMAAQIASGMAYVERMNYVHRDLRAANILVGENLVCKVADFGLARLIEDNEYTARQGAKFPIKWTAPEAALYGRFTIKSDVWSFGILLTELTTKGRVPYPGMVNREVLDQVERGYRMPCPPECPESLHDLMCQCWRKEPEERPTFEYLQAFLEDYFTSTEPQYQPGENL", "test": "Inhibition of human SRC (240 to 536 amino acid residues) expressed in bacterial system assessed as enzyme activity at 10 uM by KINOMEScan assay", "set-up": "scale not given: the % may be the effect or the level left", "summary_of_the_method": "(§3)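 Single-concentration competition binding screen (KINOMEscan) across a 100-kinase panel at 10 μM. Primary binding read-out is reported as % of control: (test signal − positive-control signal)/(negative-control signal − positive-control signal) × 100. Lower values indicate stronger binding.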"}, "[6]": {"target": "Serine/threonine-protein kinase pim-2 (Homo sapiens) (UniProt Q9P1W9)", "sequence (Q9P1W9 whole entry, looked up)": "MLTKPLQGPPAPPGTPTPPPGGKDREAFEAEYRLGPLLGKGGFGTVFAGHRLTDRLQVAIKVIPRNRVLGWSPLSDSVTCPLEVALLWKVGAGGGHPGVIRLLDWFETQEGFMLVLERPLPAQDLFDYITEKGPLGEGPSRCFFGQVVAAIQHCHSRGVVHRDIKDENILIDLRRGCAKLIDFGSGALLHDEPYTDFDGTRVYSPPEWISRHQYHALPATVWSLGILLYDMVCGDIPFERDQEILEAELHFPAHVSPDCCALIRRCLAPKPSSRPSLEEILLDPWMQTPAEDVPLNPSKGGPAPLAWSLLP", "test": "Inhibition of PIM2 (unknown origin)"}, "[7]": {"target": "Cyclin-dependent kinase 9 (Homo sapiens) (UniProt P50750)", "test": "Inhibition of full length human CDK9 expressed in bacterial system assessed as enzyme activity at 10 uM by KINOMEScan assay", "set-up": "scale not given: the % may be the effect or the level left", "summary_of_the_method": "as §1"}, "[8]": {"target": "Serine/threonine-protein kinase pim-1 (Homo sapiens, UniProt P11309)", "test": "Share of MOE computational kinase hits for Pim family"}, "[9]": {"target": "Mitogen-activated protein kinase 14 (Homo sapiens) (UniProt Q16539)", "sequence (Q16539 whole entry)": "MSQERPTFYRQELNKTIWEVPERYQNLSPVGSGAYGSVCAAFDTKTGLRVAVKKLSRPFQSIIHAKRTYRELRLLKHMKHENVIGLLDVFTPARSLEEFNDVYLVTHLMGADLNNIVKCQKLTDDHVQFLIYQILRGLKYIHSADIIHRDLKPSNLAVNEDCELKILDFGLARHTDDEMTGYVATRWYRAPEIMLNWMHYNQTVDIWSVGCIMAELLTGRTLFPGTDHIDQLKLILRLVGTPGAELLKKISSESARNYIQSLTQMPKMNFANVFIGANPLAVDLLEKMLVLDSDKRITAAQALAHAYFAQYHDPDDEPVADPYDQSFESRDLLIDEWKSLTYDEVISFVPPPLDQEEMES", "test": "Inhibition of full length human p38-alpha expressed in bacterial system assessed as enzyme activity at 10 uM by KINOMEScan assay", "set-up": "scale not given: the % may be the effect or the level left", "summary_of_the_method": "as §1"}, "[10]": {"target": "Serine/threonine-protein kinase PAK 4 (Homo sapiens) (UniProt O96013)", "test": "Inhibition of human PAK4 (144 to 438 amino acid residues) expressed in bacterial system assessed as enzyme activity at 10 uM by KINOMEScan assay", "set-up": "scale not given: the % may be the effect or the level left", "summary_of_the_method": "as §3"}, "[11]": {"target": "Mitogen-activated protein kinase 3 (Homo sapiens) (UniProt P27361)", "test": "Inhibition of full length human ERK1 expressed in bacterial system assessed as enzyme activity at 10 uM by KINOMEScan assay", "set-up": "scale not given: the % may be the effect or the level left", "summary_of_the_method": "as §1"}, "[12]": {"target": "Tyrosine-protein kinase JAK3 (Homo sapiens) (UniProt P52333)", "test": "Inhibition of human JAK3 JH1 catalytic domain (781 to 1124 amino acid residues) assessed as enzyme activity at 10 uM by KINOMEScan assay", "set-up": "scale not given: the % may be the effect or the level left", "summary_of_the_method": "as §2"}, "[13]": {"target": "RAC-alpha serine/threonine-protein kinase (Homo sapiens) (UniProt P31749)", "test": "Inhibition of human Akt1 expressed in bacterial system assessed as enzyme activity at 10 uM by KINOMEScan assay", "set-up": "scale not given: the % may be the effect or the level left", "summary_of_the_method": "as §1"}, "[14]": {"target": "MAP kinase-interacting serine/threonine-protein kinase 2 (Homo sapiens) (UniProt Q9HBH9)", "sequence (Q9HBH9 whole entry, looked up, the tested form may be a part)": "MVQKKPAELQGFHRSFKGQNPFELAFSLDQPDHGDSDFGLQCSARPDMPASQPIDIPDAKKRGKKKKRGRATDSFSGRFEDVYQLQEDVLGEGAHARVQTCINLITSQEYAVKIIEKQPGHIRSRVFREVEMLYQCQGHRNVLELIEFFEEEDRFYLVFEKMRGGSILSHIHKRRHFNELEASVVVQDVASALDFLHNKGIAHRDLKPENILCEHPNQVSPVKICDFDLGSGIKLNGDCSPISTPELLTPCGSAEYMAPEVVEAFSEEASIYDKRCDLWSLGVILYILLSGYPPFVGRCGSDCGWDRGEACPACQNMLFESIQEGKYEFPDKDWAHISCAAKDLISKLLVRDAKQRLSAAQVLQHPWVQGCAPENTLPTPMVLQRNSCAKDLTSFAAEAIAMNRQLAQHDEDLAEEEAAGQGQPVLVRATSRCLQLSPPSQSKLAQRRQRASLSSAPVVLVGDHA", "test": "Inhibition of human MKNK2 (63 to 388 amino acid residues) assessed as enzyme activity at 10 uM by KINOMEScan assay", "set-up": "scale not given: the % may be the effect or the level left", "summary_of_the_method": "as §2"}, "[15]": {"target": "MAP kinase-activated protein kinase 2 (Homo sapiens) (UniProt P49137)", "test": "Inhibition of human MAPKAPK2 (48 to 345 amino acid residues) expressed in bacterial system assessed as enzyme activity at 10 uM by KINOMEScan assay", "set-up": "scale not given: the % may be the effect or the level left", "summary_of_the_method": "as §2"}, "[16]": {"target": "Testis-specific serine/threonine-protein kinase 1 (Homo sapiens) (UniProt Q9BXA7)", "test": "Inhibition of full length human TSSK1B expressed in bacterial system assessed as enzyme activity at 10 uM by KINOMEScan assay", "set-up": "scale not given: the % may be the effect or the level left", "summary_of_the_method": "as §2"}, "[17]": {"target": "Casein kinase II (Homo sapiens) (UniProt P67870+P68400+P19784)", "test": "Share of MOE computational kinase hits for CK2"}, "[18]": {"system": "Epidermal growth factor receptor (Homo sapiens), P00533 [L858R]", "test": "Inhibition of human EGFR L858R mutant (669 to 1011 amino acid residues) assessed as enzyme activity at 10 uM by KINOMEScan assay expressed in bacterial system assessed as enzyme activity at 10 uM by KINOMEScan assay", "set-up": "scale not given: the % may be the effect or the level left", "summary_of_the_method": "as §1"}, "[19]": {"target": "Aurora kinase B (Homo sapiens) (UniProt Q96GD4)", "sequence (Q96GD4 whole entry, the tested form may be a part)": "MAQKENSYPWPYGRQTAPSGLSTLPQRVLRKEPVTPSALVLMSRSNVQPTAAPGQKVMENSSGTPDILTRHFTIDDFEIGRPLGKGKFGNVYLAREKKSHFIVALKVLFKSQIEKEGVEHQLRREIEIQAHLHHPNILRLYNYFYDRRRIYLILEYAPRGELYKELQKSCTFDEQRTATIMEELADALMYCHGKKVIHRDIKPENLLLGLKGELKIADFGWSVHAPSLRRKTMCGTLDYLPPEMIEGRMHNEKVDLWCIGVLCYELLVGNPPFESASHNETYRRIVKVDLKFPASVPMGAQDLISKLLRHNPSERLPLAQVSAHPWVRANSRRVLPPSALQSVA", "test": "Inhibition of human AURKB (25 to 303 amino acid residues) assessed as enzyme activity at 10 uM by KINOMEScan assay", "set-up": "scale not given: the % may be the effect or the level left", "summary_of_the_method": "as §2"}, "[20]": {"target": "Bone morphogenetic protein receptor type-2 (Homo sapiens) (UniProt Q13873)", "test": "Inhibition of human BMPR2 (179 to 526 amino acid residues) assessed as enzyme activity at 10 uM by KINOMEScan assay", "set-up": "scale not given: the % may be the effect or the level left", "summary_of_the_method": "as §2"}, "[21]": {"target": "Serine/threonine-protein kinase Chk1 (Homo sapiens) (UniProt O14757)", "sequence (O14757 whole entry, the tested form may be a part)": "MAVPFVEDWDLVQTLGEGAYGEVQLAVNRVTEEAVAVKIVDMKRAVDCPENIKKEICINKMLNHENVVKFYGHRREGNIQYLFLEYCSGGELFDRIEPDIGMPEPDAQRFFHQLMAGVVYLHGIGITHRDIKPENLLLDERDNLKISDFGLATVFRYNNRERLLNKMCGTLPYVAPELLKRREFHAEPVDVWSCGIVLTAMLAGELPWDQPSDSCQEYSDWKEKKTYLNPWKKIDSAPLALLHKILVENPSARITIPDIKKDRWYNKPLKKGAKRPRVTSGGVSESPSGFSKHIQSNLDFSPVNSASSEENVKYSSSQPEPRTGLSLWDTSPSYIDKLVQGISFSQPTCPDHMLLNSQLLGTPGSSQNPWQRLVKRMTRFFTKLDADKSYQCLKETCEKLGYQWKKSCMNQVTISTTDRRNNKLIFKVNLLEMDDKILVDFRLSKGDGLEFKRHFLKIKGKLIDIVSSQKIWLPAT", "test": "Inhibition of human CHEK1 (1 to 289 amino acid residues) assessed as enzyme activity at 10 uM by KINOMEScan assay expressed in bacterial system assessed as enzyme activity at 10 uM by KINOMEScan assay", "set-up": "scale not given: the % may be the effect or the level left", "summary_of_the_method": "as §2"}, "[22]": {"target": "TGF-beta receptor type-1 (Homo sapiens) (UniProt P36897)", "sequence (P36897 whole entry, the tested form may be a part)": "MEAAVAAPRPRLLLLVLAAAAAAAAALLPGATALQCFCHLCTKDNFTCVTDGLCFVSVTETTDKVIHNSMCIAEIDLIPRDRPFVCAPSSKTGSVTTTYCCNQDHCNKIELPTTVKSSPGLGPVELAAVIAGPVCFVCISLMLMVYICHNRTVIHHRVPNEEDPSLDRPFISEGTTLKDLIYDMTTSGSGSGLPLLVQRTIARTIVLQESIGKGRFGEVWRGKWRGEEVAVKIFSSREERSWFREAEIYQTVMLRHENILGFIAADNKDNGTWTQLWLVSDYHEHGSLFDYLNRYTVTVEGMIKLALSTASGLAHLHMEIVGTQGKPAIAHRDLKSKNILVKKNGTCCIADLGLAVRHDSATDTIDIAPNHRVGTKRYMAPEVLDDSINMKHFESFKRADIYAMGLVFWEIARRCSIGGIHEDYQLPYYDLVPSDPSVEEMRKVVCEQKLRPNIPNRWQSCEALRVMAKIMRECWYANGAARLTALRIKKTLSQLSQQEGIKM", "test": "Inhibition of human TGFBR1 (179 to 503 amino acid residues) expressed in bacterial system assessed as enzyme activity at 10 uM by KINOMEScan assay", "set-up": "scale not given: the % may be the effect or the level left", "summary_of_the_method": "as §1"}, "[23]": {"target": "Dual specificity mitogen-activated protein kinase kinase 1 (Homo sapiens) (UniProt Q02750)", "sequence (Q02750 whole entry)": "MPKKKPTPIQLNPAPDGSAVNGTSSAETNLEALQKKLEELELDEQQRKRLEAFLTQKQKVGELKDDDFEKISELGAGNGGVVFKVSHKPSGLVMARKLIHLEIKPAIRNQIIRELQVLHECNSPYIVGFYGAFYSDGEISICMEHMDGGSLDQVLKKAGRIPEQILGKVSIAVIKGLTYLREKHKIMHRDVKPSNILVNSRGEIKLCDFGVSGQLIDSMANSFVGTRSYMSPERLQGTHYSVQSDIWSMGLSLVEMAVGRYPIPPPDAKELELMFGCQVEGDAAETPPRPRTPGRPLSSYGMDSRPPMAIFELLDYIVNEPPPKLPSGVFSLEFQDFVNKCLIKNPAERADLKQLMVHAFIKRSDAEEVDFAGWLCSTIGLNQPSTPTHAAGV", "test": "Inhibition of full length human MEK1 assessed as enzyme activity at 10 uM by KINOMEScan assay", "set-up": "scale not given: the % may be the effect or the level left", "summary_of_the_method": "as §2"}, "[24]": {"target": "Serine/threonine-protein kinase PLK1 (Homo sapiens) (UniProt P53350)", "sequence (P53350 whole entry, the tested form may be a part)": "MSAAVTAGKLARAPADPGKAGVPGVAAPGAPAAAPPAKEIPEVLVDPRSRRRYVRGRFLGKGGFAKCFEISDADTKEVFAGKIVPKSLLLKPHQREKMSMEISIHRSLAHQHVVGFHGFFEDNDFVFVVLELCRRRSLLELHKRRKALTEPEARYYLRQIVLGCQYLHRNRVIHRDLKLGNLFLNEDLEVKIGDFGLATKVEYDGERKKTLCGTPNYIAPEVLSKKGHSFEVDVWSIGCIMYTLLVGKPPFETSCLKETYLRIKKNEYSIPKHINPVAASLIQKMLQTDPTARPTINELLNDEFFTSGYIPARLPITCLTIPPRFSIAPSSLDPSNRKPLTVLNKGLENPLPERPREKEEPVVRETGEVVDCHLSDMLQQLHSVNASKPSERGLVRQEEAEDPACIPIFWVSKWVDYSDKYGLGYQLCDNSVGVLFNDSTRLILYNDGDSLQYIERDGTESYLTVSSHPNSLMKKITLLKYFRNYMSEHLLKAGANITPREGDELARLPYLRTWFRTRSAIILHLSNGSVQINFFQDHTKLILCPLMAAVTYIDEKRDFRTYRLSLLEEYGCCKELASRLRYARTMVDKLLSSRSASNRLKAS", "test": "Inhibition of human PLK1 (33 to 325 amino acid residues) assessed as enzyme activity at 10 uM by KINOMEScan assay", "set-up": "scale not given: the % may be the effect or the level left", "summary_of_the_method": "as §3"}, "[25]": {"target": "Angiopoietin-1 receptor (Homo sapiens) (UniProt Q02763)", "test": "Inhibition of human TIE2 (804 to 1112 amino acid residues) expressed in bacterial system assessed as enzyme activity at 10 uM by KINOMEScan assay", "set-up": "scale not given: the % may be the effect or the level left", "summary_of_the_method": "as §3"}, "[26]": {"system": "Serine/threonine-protein kinase B-raf (Homo sapiens), P15056 [V600E]", "test": "Inhibition of human BRAF V600E mutant (429 to 741 amino acid residues) assessed as enzyme activity at 10 uM by KINOMEScan assay", "set-up": "scale not given: the % may be the effect or the level left", "summary_of_the_method": "as §2"}, "[27]": {"target": "Inhibitor of nuclear factor kappa-B kinase subunit alpha (Homo sapiens) (UniProt O15111)", "sequence (O15111 whole entry)": "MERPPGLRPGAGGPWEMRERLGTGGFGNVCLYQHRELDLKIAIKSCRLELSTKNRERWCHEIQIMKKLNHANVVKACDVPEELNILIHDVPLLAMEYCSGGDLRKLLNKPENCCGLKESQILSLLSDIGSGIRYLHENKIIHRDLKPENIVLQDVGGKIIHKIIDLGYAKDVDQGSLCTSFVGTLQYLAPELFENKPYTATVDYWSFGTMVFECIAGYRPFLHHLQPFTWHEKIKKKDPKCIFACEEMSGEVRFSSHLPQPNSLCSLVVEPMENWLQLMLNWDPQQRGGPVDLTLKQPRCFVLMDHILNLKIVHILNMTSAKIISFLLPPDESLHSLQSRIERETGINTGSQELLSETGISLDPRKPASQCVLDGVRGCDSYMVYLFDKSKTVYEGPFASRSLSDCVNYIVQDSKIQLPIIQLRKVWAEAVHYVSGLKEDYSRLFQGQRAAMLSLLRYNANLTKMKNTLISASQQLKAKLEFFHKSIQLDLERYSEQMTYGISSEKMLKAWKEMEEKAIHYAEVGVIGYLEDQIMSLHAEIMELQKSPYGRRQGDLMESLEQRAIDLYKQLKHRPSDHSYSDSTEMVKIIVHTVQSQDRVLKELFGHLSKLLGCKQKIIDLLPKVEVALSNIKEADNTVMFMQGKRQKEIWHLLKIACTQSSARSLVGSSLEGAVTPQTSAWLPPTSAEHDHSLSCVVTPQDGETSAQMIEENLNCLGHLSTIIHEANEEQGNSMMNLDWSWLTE", "test": "Inhibition of full length human IKK-alpha assessed as enzyme activity at 10 uM by KINOMEScan assay", "set-up": "scale not given: the % may be the effect or the level left", "summary_of_the_method": "as §2"}}, "data": [{"smiles": "O=C1C2=C(C(=O)c3c(O)ccc(O)c31)[C@@H](O)[C@@H](O)[C@@H](O)C2", "values": [{"measurement": "Activity", "setting": "[1]", "result": 100, "unit": "%"}, {"measurement": "IC50", "setting": "[2]", "result": 8.21, "unit": "µM"}, {"measurement": "Activity", "setting": "[3]", "result": 88, "unit": "%"}, {"measurement": "Activity", "setting": "[4]", "result": 57, "unit": "%"}, {"measurement": "Activity", "setting": "[5]", "result": 91, "unit": "%"}, {"measurement": "% of MOE kinase hits", "setting": "[6]", "result": 29, "unit": "%"}, {"measurement": "Activity", "setting": "[7]", "result": 100, "unit": "%"}, {"measurement": "% of MOE kinase hits", "setting": "[8]", "result": 29, "unit": "%"}, {"measurement": "Activity", "setting": "[9]", "result": 100, "unit": "%"}, {"measurement": "Activity", "setting": "[10]", "result": 91, "unit": "%"}, {"measurement": "Activity", "setting": "[11]", "result": 100, "unit": "%"}, {"measurement": "Activity", "setting": "[12]", "result": 61, "unit": "%"}, {"measurement": "Activity", "setting": "[13]", "result": 100, "unit": "%"}, {"measurement": "Activity", "setting": "[14]", "result": 98, "unit": "%"}, {"measurement": "Activity", "setting": "[15]", "result": 93, "unit": "%"}, {"measurement": "Activity", "setting": "[16]", "result": 89, "unit": "%"}, {"measurement": "% of MOE kinase hits", "setting": "[17]", "result": 43, "unit": "%"}, {"measurement": "Activity", "setting": "[18]", "result": 78, "unit": "%"}, {"measurement": "Activity", "setting": "[19]", "result": 72, "unit": "%"}, {"measurement": "Activity", "setting": "[20]", "result": 60, "unit": "%"}, {"measurement": "Activity", "setting": "[21]", "result": 79, "unit": "%"}, {"measurement": "Activity", "setting": "[22]", "result": 100, "unit": "%"}, {"measurement": "Activity", "setting": "[23]", "result": 92, "unit": "%"}, {"measurement": "Activity", "setting": "[24]", "result": 96, "unit": "%"}, {"measurement": "Activity", "setting": "[25]", "result": 89, "unit": "%"}, {"measurement": "Activity", "setting": "[26]", "result": 70, "unit": "%"}, {"measurement": "Activity", "setting": "[27]", "result": 87, "unit": "%"}]}]}
